ChEMBL document CHEMBL3627612, “Hirsutinolide Series Inhibit Stat3 Activity, Alter GCN1, MAP1B, Hsp105, G6PD, Vimentin, TrxR1, and Importin α-2 Expression, and Induce Antitumor Effects against Human Glioma” (J Med Chem, 2015)
Active and inactive are the calls of the source. The calls are words filed in the database; no cut-off is given here.

Key:
[1] = test system: MCF7; test: Antiproliferative activity against human MCF7 cells for 72 hrs by cyquant assay; type: functional, cell-based; conditions: MCF7, 72 h
Method in brief: (§1)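 CyQuant proliferation assay after 72 h compound exposure of cultured cells; relative viability normalized to DMSO-treated control; IC50 values derived. Glioma lines grown in RPMI or DMEM with 10% FBS and 1% nonessential amino acids.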

[2] = Cytotoxicity against mouse NIH/3T3 cells after 72 hrs by cyquant cells; type: cell-based; conditions: NIH3T3, 72 h; method in brief: as §1
[3] = test system: U-251; test: Antiproliferative activity against human U251MG cells at 5 uM for 72 hrs by cyquant assay; type: functional; method in brief: as §1
[4] = test system: MDA-MB-231; test: Antiproliferative activity against human MDA-MB-231 cells at 5 uM for 72 hrs by cyquant assay; type: functional, cell-based
[5] = test system: SF-295; test: Antiproliferative activity against human SF295 cells at 5 uM for 72 hrs by cyquant assay; type: functional, cell-based
[6] = Cytotoxicity against mouse NIH/3T3 cells at 5uM after 72 hrs by cyquant cells; type: cell-based; conditions: nih3t3, 72 h; method in brief: as §1
[7] = target: Signal transducer and activator of transcription 3 (Mus musculus) (UniProt P42227); test: Inhibition of Stat3 dimer DNA binding activity in mouse NIH3T3/vSrc nuclear extract at 5 uM preincubated for 30 mins followed by addition of radiolabeled probe hSIE for 30 mins by EMSA
[8] = test system: NIH3T3; test: Inhibition of Stat5 dimer DNA binding activity in EGF-stimulated mouse NIH3T3 nuclear extract expressing human EGFR at 5 uM preincubated for 30 mins followed by addition of radiolabeled probe MGFe for 30 mins by EMSA; type: cell-free
[9] = target: T1, Signal transducer and activator of transcription 1 (Mus musculus) (UniProt P42225); test: Inhibition of Stat1 dimer DNA binding activity in EGF-stimulated mouse NIH3T3 nuclear extract expressing human EGFR at 5 uM preincubated for 30 mins followed by addition of radiolabeled probe hSIE for 30 mins by EMSA
T1 sequence (whole entry): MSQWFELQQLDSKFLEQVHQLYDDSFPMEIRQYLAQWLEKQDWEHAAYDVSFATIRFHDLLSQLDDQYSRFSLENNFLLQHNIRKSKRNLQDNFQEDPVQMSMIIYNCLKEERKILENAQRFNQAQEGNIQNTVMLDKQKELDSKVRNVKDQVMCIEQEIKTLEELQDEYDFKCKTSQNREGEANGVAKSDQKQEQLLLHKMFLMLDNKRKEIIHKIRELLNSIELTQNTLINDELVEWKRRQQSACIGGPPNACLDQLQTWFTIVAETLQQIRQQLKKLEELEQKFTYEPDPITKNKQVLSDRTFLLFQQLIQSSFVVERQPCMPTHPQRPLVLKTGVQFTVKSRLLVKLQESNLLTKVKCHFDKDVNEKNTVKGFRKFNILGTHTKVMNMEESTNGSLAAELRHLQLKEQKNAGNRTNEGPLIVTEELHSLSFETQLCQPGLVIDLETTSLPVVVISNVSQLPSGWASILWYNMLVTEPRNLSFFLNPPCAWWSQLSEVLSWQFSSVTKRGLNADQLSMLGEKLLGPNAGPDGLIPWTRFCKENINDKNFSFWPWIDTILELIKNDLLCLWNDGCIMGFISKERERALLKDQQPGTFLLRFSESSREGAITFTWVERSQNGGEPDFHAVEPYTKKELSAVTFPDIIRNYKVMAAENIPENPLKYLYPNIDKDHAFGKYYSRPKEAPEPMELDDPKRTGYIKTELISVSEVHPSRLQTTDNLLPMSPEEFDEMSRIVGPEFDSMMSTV

[10] = target: T2, Signal transducer and activator of transcription 3 (Homo sapiens, UniProt P40763); test: Inhibition of Stat3 activity in human U251MG cells assessed as phosphorylated Stat3 level at 5 uM by immunoblot analysis; type: cell-based; conditions: U-251, TDE = time-dependent effect
[11] = target: T2, Signal transducer and activator of transcription 3; test: Binding affinity to Stat3 (unknown origin) by NMR analysis
[12] = Antiproliferative activity against human U251MG cells for 72 hrs by cyquant assay; type: functional, cell-based; conditions: U-251, 72 h; method in brief: as §1
[13] = test system: MDA-MB-231; test: Antiproliferative activity against human MDA-MB-231 cells for 72 hrs by cyquant assay; type: functional, cell-based; conditions: MDA-MB-231, 72 h; method in brief: as §1
[14] = Antiproliferative activity against human U373MG cells for 72 hrs by cyquant assay; type: functional, cell-based, U-373MG ATCC; conditions: U373 MG; method in brief: as §1
[15] = Antiproliferative activity against human SF295 cells for 72 hrs by cyquant assay; type: functional, cell-based; conditions: SF-295, 72 h; method in brief: as §1
[16] = test system: U-251; test: Antimitotic activity in human U251MG cells assessed as defect in chromatid structure at 0.1 uM after 15 hrs confocal microscopic analysis; type: functional, cell-based
Method in brief: (§2)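 U251MG on coverslips synchronized by double thymidine block (2 mM), released 9 h, treated 15 h (8 μM; paclitaxel 100 nM). Fixed 4% paraformaldehyde, digitonin-permeabilized, BSA-blocked, stained for β-tubulin and MAP1B with DAPI counterstain; chromatid structure and segregation scored by confocal microscopy.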

[17] = test system: U-251; test: Antimitotic activity in human U251MG cells assessed as defect in sister chromatid segragation at 0.1 uM after 15 hrs confocal microscopic analysis; type: functional, cell-based; method in brief: as §2
[18] = test system: U-251; test: Induction of apoptosis in human U251MG cells assessed as PARP level at […] after 24 to 48 hrs by immunoblot analysis; type: functional, cell-based
[19] = test system: U-251; test: Induction of apoptosis in human U251MG cells assessed as cleaved caspase-3 level at […] after 24 to 48 hrs by immunoblot analysis; type: functional, cell-based
[20] = target: T2, Signal transducer and activator of transcription 3; test: Inhibition of Stat3 activity in human U251MG cells assessed as phosphorylated Stat3 level after 2 hrs by immunoblot analysis; type: cell-based; conditions: U-251
Method in brief: (§3)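 U251MG cells treated with 5 μM compound for 0–24 h, or with 0–5 μM for 2 h. Whole-cell lysates immunoblotted for pStat3, Stat3, GAPDH. Control was 0.025% DMSO-treated cells.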

[21] = target: T3, Signal transducer and activator of transcription 1/ 3 (Mus musculus) (UniProt P42227+P42225); conditions: NIH3T3, 5 uM
[22] = target: Signal transducer and activator of transcription 3 (Mus musculus) (UniProt P42227); conditions: NIH3T3, 5 uM
[23] = target: T2, Signal transducer and activator of transcription 3; conditions: U-251, 5 uM
[24] = target: T3, Signal transducer and activator of transcription 1/ 3 (Mus musculus); test: Inhibition of Stat1:Stat3 dimer DNA binding activity in EGF-stimulated mouse NIH3T3 nuclear extract expressing human EGFR assessed as residual activity at 5 uM preincubated for 30 mins followed by addition of radiolabeled probe hSIE for 30 mins by EMSA; type: cell-free
[25] = target: Signal transducer and activator of transcription 3 (Mus musculus) (UniProt P42227); test: Inhibition of Stat3 dimer DNA binding activity in EGF-stimulated mouse NIH3T3 nuclear extract expressing human EGFR assessed as residual activity at 5 uM preincubated for 30 mins followed by addition of radiolabeled probe hSIE for 30 mins by EMSA
[26] = target: T1, Signal transducer and activator of transcription 1 (Mus musculus); test: Inhibition of Stat1 dimer DNA binding activity in EGF-stimulated mouse NIH3T3 nuclear extract expressing human EGFR assessed as residual activity at 5 uM preincubated for 30 mins followed by addition of radiolabeled probe hSIE for 30 mins by EMSA
[27] = target: T2, Signal transducer and activator of transcription 3; test: Inhibition of Stat3 activity in human U251MG cells assessed as phosphorylated Stat3 level at 5 uM after 0.5 to 24 hrs by immunoblot analysis; type: cell-based; conditions: U-251; method in brief: as §3

Signal transducer and activator of transcription 3 (Mus musculus), sequence (P42227 whole entry): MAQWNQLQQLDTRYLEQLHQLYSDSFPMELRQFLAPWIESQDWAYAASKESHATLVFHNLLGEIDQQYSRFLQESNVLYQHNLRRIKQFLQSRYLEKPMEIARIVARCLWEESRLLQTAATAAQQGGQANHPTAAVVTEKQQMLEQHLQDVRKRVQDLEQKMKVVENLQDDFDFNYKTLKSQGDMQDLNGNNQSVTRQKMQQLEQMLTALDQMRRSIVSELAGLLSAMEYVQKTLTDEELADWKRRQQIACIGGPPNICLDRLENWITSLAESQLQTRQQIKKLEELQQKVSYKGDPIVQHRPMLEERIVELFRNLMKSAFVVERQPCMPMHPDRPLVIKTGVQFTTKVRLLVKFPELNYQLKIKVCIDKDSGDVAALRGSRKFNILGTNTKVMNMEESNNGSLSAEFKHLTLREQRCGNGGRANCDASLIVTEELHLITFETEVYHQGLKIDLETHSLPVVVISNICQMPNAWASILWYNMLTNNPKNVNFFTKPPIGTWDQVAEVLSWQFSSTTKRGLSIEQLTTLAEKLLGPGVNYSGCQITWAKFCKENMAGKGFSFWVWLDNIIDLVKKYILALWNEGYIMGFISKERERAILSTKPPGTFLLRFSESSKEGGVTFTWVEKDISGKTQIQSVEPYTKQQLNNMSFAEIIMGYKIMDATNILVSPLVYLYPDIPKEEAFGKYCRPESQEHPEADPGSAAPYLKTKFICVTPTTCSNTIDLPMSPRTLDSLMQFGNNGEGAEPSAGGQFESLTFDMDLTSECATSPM
T2 sequence (P40763 whole entry): as the sequence (P42227 whole entry) above, with D760E counted along it

Structure (SMILES)	IC50 [2] [µM]	inhibition [3]	inhibition [4]	inhibition [5]	Activity [6]	inhibition [7]	inhibition [8]	inhibition [9]	IC50 [12] [µM]	other results
C=C(C)C(=O)O[C@H]1C[C@@H](C)[C@]2(O)CC[C@](C)(/C=C3/OC(=O)C(COC(C)=O)=C31)O2	7.1	Active	Active	Active	Toxic	Active	inactive	inactive	2.6	IC50 [1]: 7.7 µM; inhibition [10]: tde; Activity [11]: Dose-dependent effect; IC50 [13]: 5.2 µM; IC50 [14]: 8.3 µM; IC50 [15]: 9.1 µM
CC(=O)O[C@H]1C(=O)[C@@]2(C)[C@H]([C@H](OC(=O)c3ccccc3)[C@]3(O)C[C@H](OC(=O)[C@H](O)[C@@H](NC(=O)c4ccccc4)c4ccccc4)C(C)=C1C3(C)C)[C@]1(OC(C)=O)CO[C@@H]1C[C@@H]2O										Activity [16]: Active; Activity [17]: Active; Activity [18]: Active; Activity [19]: Active
CC(C)=CCC/C(C)=C/C(=O)OCC1=C2/C(=C\[C@@]3(C)CC[C@](O)(O3)[C@H](C)C[C@@H]2O)OC1=O	> 5	Active				Active		Active	1	inhibition [20]: Dose-dependent effect; inhibition [21]: Active; inhibition [22]: Active; inhibition [23]: inactive
C/C=C(/C)C(=O)O[C@H]1C[C@@H](C)[C@]2(O)CC[C@](C)(/C=C3/OC(=O)C(CO)=C31)O2		Active	inactive	inactive	Non-toxic	Active	inactive	inactive		Activity [24]: 71%; Activity [25]: 63%; Activity [26]: 61%; inhibition [27]: Active
